In ChEMBL document CHEMBL1125399, “Perfluorocarbon-based antidiabetic agents” (1992):

Species: Mus musculus
Experiment: Percent plasma glucose concentration of drug treated mice (ob/ob) relative to vehicle control animals
Assay type: functional
Procedure, shortened: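 Female ob/ob mice, 10 weeks old, fed ad libitum, in groups of 7–11. Dosed po once daily for 4 days in 0.5% methyl cellulose vehicle. Decapitated the next morning; 0.1 mL blood into saline with Trasylol and EDTA; plasma glucose by autoanalyzer. Reciprocal-transformed (y = 160/x) harmonic mean given as % of vehicle. Bonferroni-adjusted comparisons.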
With `O=C(Nc1ccc(CCc2nn[nH]n2)cc1)C(F)(F)C(F)(F)C(F)(F)C(F)(F)C(F)(F)C(F)(F)C(F)(F)F` the Activity was 119%. `O=C(Nc1cccc2ncccc12)C(F)(F)C(F)(F)C(F)(F)C(F)(F)C(F)(F)C(F)(F)C(F)(F)F` was tested, and the Activity was 64%. For `CCOC(=O)C(F)(F)C(F)(F)C(F)(F)C(F)(F)C(F)(F)C(F)(F)C(F)(F)F`, the Activity was 72%. `O=C(O)C(F)(F)C(F)(F)C(F)(F)C(F)(F)C(F)(F)C(F)(F)C(F)(F)F` was tested, and the Activity was 60%. In the case of `CCCCCCCCC(=O)NCCCCCc1nnn[nH]1`, the Activity is reported as 100%. Work on `O=C(Nc1ccc(Cc2nnn[nH]2)cc1)C(F)(F)C(F)(F)C(F)(F)C(F)(F)C(F)(F)C(F)(F)F` yielded an Activity of 93%. `O=C(N1CCc2ccccc2C1)C(F)(F)C(F)(F)C(F)(F)C(F)(F)C(F)(F)C(F)(F)C(F)(F)F` showed an Activity of 87%. For `O=C(Nc1ccc(CCCc2nn[nH]n2)cc1)C(F)(F)C(F)(F)C(F)(F)F`, the Activity was 72%. `O=C(Nc1ccc(Cc2nnn[nH]2)cc1)C(F)(F)C(F)(F)C(F)(F)C(F)(F)C(F)(F)C(F)(F)C(F)(F)C(F)F` was tested, and the Activity was 65%. In the case of `Cc1csc(=N)n1C(=O)C(F)(F)C(F)(F)C(F)(F)C(F)(F)C(F)(F)C(F)(F)C(F)(F)F`, the Activity is reported as 94%. With `O=C(N1CCN(c2ccccn2)CC1)C(F)(F)C(F)(F)C(F)(F)C(F)(F)C(F)(F)C(F)(F)C(F)(F)F` the Activity was 76%. `O=C(Nc1ncccn1)C(F)(F)C(F)(F)C(F)(F)C(F)(F)C(F)(F)C(F)(F)C(F)(F)F` showed an Activity of 49%. `O=C(NO)C(F)(F)C(F)(F)C(F)(F)C(F)(F)C(F)(F)C(F)(F)C(F)(F)F` showed an Activity of 52%. For `O=C(NCc1ccccc1)C(F)(F)C(F)(F)C(F)(F)C(F)(F)C(F)(F)C(F)(F)C(F)(F)F`, the Activity was 106%. `O=C(NCCCCCc1nn[nH]n1)C(F)(F)C(F)(F)C(F)(F)C(F)(F)C(F)(F)C(F)(F)C(F)(F)C(F)(F)F` gave an Activity of 57%. `O=C(Nc1cccc(Cc2nn[n-]n2)c1)C(F)(F)C(F)(F)C(F)(F)F.[Na+]` gave an Activity of 71%. Work on `O=C(Nc1ccc(Cc2nn[n-]n2)cc1)C(F)(F)C(F)(F)C(F)(F)C(F)(F)C(F)(F)C(F)(F)C(F)(F)F.[Na+]` yielded an Activity of 55%. `O=C(Nc1ccccc1Cc1nn[n-]n1)C(F)(F)C(F)(F)C(F)(F)F.[Na+]` gave an Activity of 84%. `O=C(Nc1ccc(Cc2nn[nH]n2)cc1)c1cc(C(F)(F)F)cc(C(F)(F)F)c1` gave an Activity of 82%. With `O=C(Nc1ccc(F)cc1)C(F)(F)C(F)(F)C(F)(F)C(F)(F)C(F)(F)C(F)(F)C(F)(F)F` the Activity was 91%. `O=C(Nc1ccc(Cc2nnn[nH]2)cc1)C(F)(F)C(F)(F)F` was tested, and the Activity was 86%. In the case of `O=C(NCCc1ccccn1)C(F)(F)C(F)(F)C(F)(F)C(F)(F)C(F)(F)C(F)(F)C(F)(F)F`, the Activity is reported as 63%. In the case of `O=C(O)C(F)(F)C(F)(F)C(F)(F)F`, the Activity is reported as 101%. For `O=C(Nc1ccc(-c2nn[nH]n2)cc1)C(F)(F)C(F)(F)C(F)(F)C(F)(F)C(F)(F)C(F)(F)C(F)(F)F`, the Activity was 82%. In the case of `O=C(Nc1ccccc1O)C(F)(F)C(F)(F)C(F)(F)C(F)(F)C(F)(F)C(F)(F)C(F)(F)F`, the Activity is reported as 85%. `O=C(Nc1ccc(Cc2nnn[nH]2)cc1)C(F)(F)C(F)(F)C(F)(F)C(F)(F)C(F)(F)C(F)(F)C(F)(F)C(F)(F)F` showed an Activity of 63%. For `O=C(Nc1ccccc1Cc1nn[nH]n1)C(F)(F)C(F)(F)C(F)(F)C(F)(F)C(F)(F)C(F)(F)C(F)(F)F`, the Activity was 66%. In the case of `OCC(F)(F)C(F)(F)C(F)(F)C(F)(F)C(F)(F)C(F)(F)C(F)F`, the Activity is reported as 67%. `O=C(Nc1ccc(Cc2nnn[nH]2)cc1)C(F)(F)C(F)(F)C(F)(F)C(F)(F)F` showed an Activity of 92%. Molecule `O=C(Nc1ccc(Cc2nn[nH]n2)cc1)c1c(F)c(F)c(F)c(F)c1F` has an Activity of 75%. For `O=C(Nc1nn[nH]n1)C(F)(F)C(F)(F)C(F)(F)C(F)(F)C(F)(F)C(F)(F)C(F)(F)F`, the Activity was 64%. `O=C(Nc1cccc(Cc2nn[nH]n2)c1)C(F)(F)C(F)(F)C(F)(F)F` was tested, and the Activity was 86%. In the case of `O=C(Nc1ccc(Cc2nnnn2Cc2ccccc2)cc1)C(F)(F)C(F)(F)C(F)(F)C(F)(F)C(F)(F)C(F)(F)C(F)(F)F`, the Activity is reported as 82%.
